Experimental data published in ChEMBL document CHEMBL1135534, “Synthesis, cytotoxicity, and antiplasmodial and antitrypanosomal activity of new neocryptolepine derivatives” (J Med Chem, 2002).
Active and inactive are the calls of the source. The rule behind the calls is not given here.

How the values were obtained:
[1] = system: Nucleic Acid; test: (§1) Inhibition of DNA interaction using DNA Methyl Green Assay.; format: nucleic-acid assay
How it was run: (§2)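 DNA–methyl green complex stirred 24 h at 37 °C in 0.05 M Tris-HCl pH 7.5 with 7.5 mM MgSO4. Compound dried in wells under vacuum, then complex solution added. Absorbance at 620 nm compared between start and 24 h. IC50 taken as the concentration giving 50% absorbance decrease (50% dye displacement).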

[2] = system: MRC5; test: Cytotoxicity against human diploid embryonic lung cell line MRC-5 using MTT assay; format: functional, cell-based
How it was run: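 Cells seeded at 5000 per well and washed after 24 h. 2-fold drug dilutions added in RPMI + 5% FCS, final DMSO below 0.5%. Incubated 7 days at 37 °C, 5% CO2/95% air. MTT read-out at 540 nm as percent reduction versus untreated controls. IC50 in triplicate (mean ± SD).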

[3] = system: Plasmodium falciparum; test: Antiplasmodial activity against chloroquine-resistant Plasmodium falciparum W2; format: functional, organism-based
How it was run: (§3)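 Asexual P. falciparum cultures at 1% parasitaemia and 2% haematocrit (W2 for line 1, Ghana for line 2) exposed to 2-fold serial dilutions of the HCl salt for 48 h at 37 °C under 93% N2/4% CO2/3% O2. Plates frozen at -20 °C to lyse cells. Parasite LDH read-out: APAD reduction coupled to NBT formazan at 650 nm. IC50 in triplicate, mean ± SD.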

[4] = system: Plasmodium falciparum; test: Antiplasmodial activity against chloroquine-sensitive Plasmodium falciparum Ghana; format: functional, organism-based; how it was run: as §3
[5] = system: Trypanosoma brucei; test: Antitrypanosomal activity against Trypanosoma brucei.; format: functional, organism-based
How it was run: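 Bloodstream-form trypomastigotes grown in HMI-9 medium; 10 000 parasites per well exposed to a range of compound concentrations for 4 days. Multiplication read colorimetrically at 490 nm after MTT addition. Test compounds as hydrochloride salts; IC50 determined in triplicate (mean ± SD).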

[6] = Inhibition of beta-hematin formation; active
[7] = molecular target: T1, Histidine-rich protein PFHRP-II (Plasmodium falciparum) (UniProt P05227); test: Inhibition of beta-hematin formation; no inhibition; format: functional
T1 sequence (whole entry): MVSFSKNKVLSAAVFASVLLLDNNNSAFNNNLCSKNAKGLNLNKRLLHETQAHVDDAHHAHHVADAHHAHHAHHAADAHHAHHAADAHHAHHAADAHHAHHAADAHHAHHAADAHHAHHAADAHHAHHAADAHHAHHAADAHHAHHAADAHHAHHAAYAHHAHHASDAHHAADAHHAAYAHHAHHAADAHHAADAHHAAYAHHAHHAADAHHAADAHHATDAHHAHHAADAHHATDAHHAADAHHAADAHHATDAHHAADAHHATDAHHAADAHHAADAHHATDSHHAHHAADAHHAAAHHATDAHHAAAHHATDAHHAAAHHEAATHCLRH
How it was run: (§4)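 Hematin solutions received compound at 3 equiv relative to hemin before acidification. Incubated 40 min at 60 °C, then cooled and filtered; precipitate washed with water and dried. β-Hematin detected by FT-IR bands at 1660 and 1207 cm-1. Hemin without compound served as the formation control. Result is a qualitative yes/no call.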

[8] = system: Trypanosoma cruzi; test: Antitrypanosomal activity against Trypanosoma cruzi; format: functional, organism-based
How it was run: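 Primary mouse peritoneal macrophages seeded at 30 000 per well; after 24 h, about 10 000 trypomastigotes added per well with 2-fold drug dilutions. Incubated 4 days at 37 °C in 5% CO2/95% air. Cells MeOH-fixed and Giemsa-stained. Percent reduction of total parasite load (free trypomastigotes plus intracellular amastigotes) versus untreated cultures scored microscopically. IC50 in triplicate (mean ± SD).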

[9] = molecular target: T1, Histidine-rich protein PFHRP-II (Plasmodium falciparum); test: Inhibition of beta-hematin formation; active; format: functional; how it was run: as §4
[10] = system: Nucleic Acid; test: as §1; format: functional; how it was run: as §2
[11] = system: Nucleic Acid; test: as §1; format: nucleic-acid assay; conditions: concentration not given here; how it was run: as §2

SMILES	IC50 [1] [µM]	IC50 [2] [µM]	IC50 [3] [µM]	IC50 [4] [µM]	IC50 [5] [µM]	inhibition [6]	inhibition [7]	IC50 [8] [µM]	inhibition [9]	IC50 [10] [mM]	inhibition [11] [%]
Cn1c2nc3ccc(C#N)cc3c-2cc2ccccc21	> 1000	> 32	> 32	> 32	> 32	Active					
COc1ccc2c(c1)cc1c3ccccc3nc-1n2C	77.9	4	4.7	4.3	0.3		No inhibition	1.7			
COc1ccc2c(c1)cc1c3cc(C#N)ccc3nc-1n2C	> 500	> 32	17	28.3	1		No inhibition	1			
Cn1c2nc3ccccc3c-2cc2ccc(C(F)(F)F)cc21	> 500	18			16.7			> 32	Active		
Cn1c2nc3ccccc3c-2cc2ccccc21 [NEOCRYPTOLEPINE]	92.8	11	14	27.3	4	Active		4			
Fc1ccc2[nH]c3nc4ccccc4c-3cc2c1	> 1000	> 32	> 32	> 32	> 32		No inhibition	> 32			
Cn1c2nc3ccccc3c-2cc2ccc(Cl)cc21	> 700	15.5			9.3			17	Active		
Cn1c2nc3ccccc3c-2cc2ccc(Br)cc21	> 600	18.5			27.3			> 32	Active		
Cn1c2nc3ccccc3c-2cc2c(Br)cccc21	> 600	16	> 32	> 32	16.7		inactive	15.7			
Clc1ccc2[nH]c3nc4ccccc4c-3cc2c1	> 1000	> 32	> 32	> 32	> 32	Active		> 32			
Clc1cc(Cl)c2[nH]c3nc4ccccc4c-3cc2c1		> 32	> 32	> 32	> 32	Active				> 1	
COc1cccc2c1cc1c3ccccc3nc-1n2C	> 1000	5	12.3	17.7	1.3		No inhibition	4			
Cn1c2nc3ccccc3c-2cc2cc([N+](=O)[O-])ccc21	> 1000	> 32	> 32	29	0.7						
Cn1c2nc3ccc(C#N)cc3c-2cc2cc(F)ccc21	> 600	11	14.7	16.3	4	Active		> 32			
C[n+]1c2ccccc2cc2[n-]c3ccccc3c21 [CRYPTOLEPINE]	65.7	1.5	2	2.3	3	Active					
Cn1c2nc3ccccc3c-2cc2cc(Br)ccc21	> 400	> 32	4	6	1	Active		> 32			
Cn1c2nc3ccccc3c-2cc2cc(I)ccc21	> 400	16	6.3	17.7	1	Active		18.3			
Cn1c2nc3ccccc3c-2cc2cc(C#N)ccc21	> 600	16	15.3	17	4			16.3			
COc1ccc2[nH]c3nc4ccccc4c-3cc2c1	> 1000	> 32	> 32	> 32	> 32				Active		
Cn1c2nc3ccc(C#N)cc3c-2cc2cc(C(F)(F)F)ccc21	> 200	> 32	6.7	14	> 32			> 32			
Cn1c2nc3ccccc3c-2cc2cc(Cl)ccc21	> 500	16.5	5	21	1.3	Active		12			
Cn1c2nc3ccccc3c-2cc2cc(F)ccc21	> 500	15	4.7	19.3	14.3	Active		6			
COc1ccc2cc3c4ccccc4nc-3n(C)c2c1	150	3.5			0.4		No inhibition	1			37
Cn1c2nc3ccccc3c-2cc2c(C(F)(F)F)cccc21	> 400	16	> 32	> 32	> 32			16.3			
Cc1ccc2c(c1)cc1c3ccccc3nc-1n2C		0.95	2.3	2.7	0.1						
Cn1c2nc3ccc(C#N)cc3c-2cc2cc(Cl)ccc21		> 32	> 32	> 32	> 32						
CSc1ccc2c(c1)cc1c3ccccc3nc-1n2C	> 600	5	3.7	4	0.8	Active		4			
